From ChEMBL document CHEMBL4033790, “Design and Synthesis of Novel Deuterated Ligands Functionally Selective for the γ-Aminobutyric Acid Type A Receptor (GABAAR) α6 Subtype with Improved Metabolic Stability and Enhanced Bioavailability” (J Med Chem, 2018)
≈ marks a conversion by molar mass, not a printed value. Calls of active or inactive are those of the source. No cut-off for these calls is given here.

Assays:
[1] = target: Voltage-gated inwardly rectifying potassium channel KCNH2 (Homo sapiens, UniProt Q12809); test: Displacement of [3H]-dofetilide from human ERG expressed in HEK cell membranes at >10 uM after 60 to 90 mins by scintillation counting
Sequence of Voltage-gated inwardly rectifying potassium channel KCNH2 (Q12809 whole entry): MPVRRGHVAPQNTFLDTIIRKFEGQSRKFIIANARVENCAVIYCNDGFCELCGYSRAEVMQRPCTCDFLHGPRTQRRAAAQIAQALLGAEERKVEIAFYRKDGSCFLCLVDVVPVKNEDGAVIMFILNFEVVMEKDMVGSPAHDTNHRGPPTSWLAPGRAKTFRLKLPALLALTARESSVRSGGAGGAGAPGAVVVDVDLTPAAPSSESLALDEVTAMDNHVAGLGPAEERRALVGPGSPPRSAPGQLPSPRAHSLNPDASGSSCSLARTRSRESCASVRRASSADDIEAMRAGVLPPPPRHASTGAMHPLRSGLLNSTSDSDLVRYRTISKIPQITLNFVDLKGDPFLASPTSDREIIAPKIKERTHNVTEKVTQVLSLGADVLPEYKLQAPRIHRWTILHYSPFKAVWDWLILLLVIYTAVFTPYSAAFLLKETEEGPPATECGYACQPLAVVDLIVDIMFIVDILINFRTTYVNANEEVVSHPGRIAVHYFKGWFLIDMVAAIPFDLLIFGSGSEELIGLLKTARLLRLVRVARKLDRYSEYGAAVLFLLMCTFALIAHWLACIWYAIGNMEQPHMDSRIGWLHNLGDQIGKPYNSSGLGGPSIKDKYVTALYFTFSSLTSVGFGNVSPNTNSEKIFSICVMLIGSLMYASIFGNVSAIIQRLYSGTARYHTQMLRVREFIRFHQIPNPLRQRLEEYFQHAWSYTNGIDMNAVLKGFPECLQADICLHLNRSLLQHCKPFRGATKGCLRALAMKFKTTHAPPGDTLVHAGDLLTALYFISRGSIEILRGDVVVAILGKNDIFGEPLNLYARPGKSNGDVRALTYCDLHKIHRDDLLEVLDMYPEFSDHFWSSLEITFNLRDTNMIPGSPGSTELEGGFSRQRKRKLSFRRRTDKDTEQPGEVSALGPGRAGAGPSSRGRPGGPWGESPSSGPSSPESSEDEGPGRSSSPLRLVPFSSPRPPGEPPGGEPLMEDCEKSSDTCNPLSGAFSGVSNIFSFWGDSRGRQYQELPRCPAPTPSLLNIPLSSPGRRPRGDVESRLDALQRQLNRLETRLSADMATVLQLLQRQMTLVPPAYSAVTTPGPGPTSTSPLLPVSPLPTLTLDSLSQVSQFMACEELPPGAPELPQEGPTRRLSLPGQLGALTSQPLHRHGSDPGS

[2] = Metabolic stability in human liver microsomes assessed as parent compound remaining at 10 uM after 60 mins by LC-MS analysis; type: ADME, microsome; conditions: read-out: Stability
Procedure, shortened: (§1)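 The 60 min samples of the microsomal incubation (10 μM compound, human or mouse liver microsomes at 0.5 mg/mL, NADPH regenerating system, 37 °C) were analysed by LC-MS. Detection used SIM mode with dual ESI/APCI ionization, calibrated to the retention times and masses of the parent and its O-demethylated metabolites. Peak intensities were measured.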

[3] = Metabolic stability in mouse liver microsomes assessed as parent compound remaining at 10 uM after 60 mins by LC-MS analysis; type: ADME, microsome; conditions: read-out: Stability; procedure, shortened: as §1
Liver [4] = test: Half life in mouse liver microsomes at 10 uM by LC-MS/MS analysis; type: ADME, microsome
Procedure, shortened: (§2)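 Compound at 10 μM final was preincubated 5 min at 37 °C with NADPH regenerating system in phosphate buffer, pH 7.4. Human or mouse liver microsomes (0.5 mg/mL protein) were added to start the reaction. Samples were taken at 0 (no microsomes) and 10–60 min and measured by LC-MS/MS against an internal standard. Half-life = 0.693/k, with k the slope of ln peak-area ratio versus time. Three experiments, each in duplicate.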

Liver [5] = test: Half life in human liver microsomes at 10 uM by LC-MS/MS analysis; type: ADME, microsome; procedure, shortened: as §2
HEK-293T = test: Cytotoxicity against HEK293T cells assessed as reduction in cell viability up to 400 uM after 48 hrs by CellTiter-Glo assay; type: cell-based; conditions: human
Procedure, shortened: (§3)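 HEK293T and HepG2 cells grown in high-glucose DMEM with non-essential amino acids, 10 mM HEPES, penicillin/streptomycin and 10% heat-inactivated FBS. Cells were harvested with trypsin and plated; compound was pin-transferred 3 h later. Incubation was 48 h, then CellTiter-Glo luminescence was read. Controls were DMSO (negative) and a cytotoxic aminoketone (positive). Quadruplicates, three independent runs, normalized to controls, nonlinear regression.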

HepG2 = test: Cytotoxicity against human HepG2 cells assessed as reduction in cell viability up to 400 uM after 48 hrs by CellTiter-Glo assay; type: cell-based; conditions: hepg2, 48 h; procedure, shortened: as §3
[6] = target: GABA-A receptor; alpha-6/beta-3/gamma-2 (Homo sapiens) (UniProt P18507+P28472+Q16445); test: Positive allosteric modulation of GABA-A receptor alpha6beta3gamma2 (unknown origin) expressed in Xenopus laevis oocytes assessed as potentiation of EC3 GABA induced currents up to 10 uM at -60 mV holding potential by electrophysiological method; type: cell-based
Procedure, shortened: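 Stage 5–6 defolliculated Xenopus oocytes were injected with 2.5 ng total mRNA per oocyte: α1, α2, α3 or α5 with β3 and γ2 at 1:1:5, and α4 or α6 with β3 and γ2 at 3:1:5. Oocytes were kept ≥36 h at 18 °C in NDE medium before recording. Compounds were co-applied with GABA titrated to EC3-5 for each oocyte. Curves were fitted with the Hill equation; mean ± SEM from ≥3 oocytes across two batches.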

Rattus norvegicus = species: Rattus norvegicus; test: Displacement of [3H]-flunitrazepam from rat brain GABA-A receptor benzodiazepine site […] at 10 uM after 60 to 90 mins by scintillation counting
Mus musculus = test: Neurotoxicity in Swiss Webster mouse assessed as induction of motor impairment at 40 mg/kg administered via oral gavage measured after 10 to 60 mins by rotarod method; type: toxicity, organism-based; conditions: in vivo
Procedure, shortened: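 Female mice were given a single oral gavage dose of 40 mg/kg, either in 50% PBS/40% propylene glycol/10% DMSO or, for poorly soluble compounds, in 2% polyethylene glycol plus 2.5% hydroxymethyl cellulose. Rotarod performance was tested 10, 30 and 60 min after dosing, with diazepam 5 mg/kg as positive control.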

[7] = Solubility of the compound in 0.01M HCl at pH 2 after 2 hrs by LC-MS analysis; type: physicochemical; conditions: buffer, pH 2, 2 h
Procedure, shortened: (§4)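 10 mg compound dissolved in 2 mL DMAC; 10 μL of this added to 2 mL DI water (pH 7, sonicated) or 2 mL 0.01 M aq HCl (pH 2), held 2 h at 37 °C. Filtered through 0.45 micron filter, then quantified by LC-MS in SIM mode against calibration curves of standards in DMAC (n = 5); n=3.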

[8] = Aqueous solubility of the compound in DI water at pH 7 after 2 hrs by LC-MS analysis; type: physicochemical; conditions: buffer, pH 7, 2 h; procedure, shortened: as §4
[9] = target: Mu-type opioid receptor (Homo sapiens) (UniProt P35372); test: Displacement of [3H]-DAMGO from human recombinant MOR expressed in HEK293 cells at 10 uM after 60 to 90 mins by scintillation counting; type: cell-based; conditions: tested as the 2H-labelled form
Sequence of Mu-type opioid receptor (Homo sapiens) (P35372 whole entry): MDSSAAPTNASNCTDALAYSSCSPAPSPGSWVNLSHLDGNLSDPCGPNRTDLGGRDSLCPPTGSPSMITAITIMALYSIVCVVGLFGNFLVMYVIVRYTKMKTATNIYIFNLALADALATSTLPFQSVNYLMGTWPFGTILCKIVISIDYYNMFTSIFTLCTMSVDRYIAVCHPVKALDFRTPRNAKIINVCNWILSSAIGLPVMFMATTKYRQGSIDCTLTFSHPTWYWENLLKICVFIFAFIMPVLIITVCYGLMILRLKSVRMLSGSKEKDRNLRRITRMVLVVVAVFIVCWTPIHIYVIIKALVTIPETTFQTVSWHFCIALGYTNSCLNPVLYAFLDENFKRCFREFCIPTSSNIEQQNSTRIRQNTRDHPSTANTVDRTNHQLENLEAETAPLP

[10] = target: 5-hydroxytryptamine receptor 7 (Homo sapiens) (UniProt P34969); test: Displacement of [3H]-LSD from human recombinant 5HT7 receptor expressed in HEK293 cells at 10 uM after 60 to 90 mins by scintillation counting; type: cell-based; conditions: tested as the 2H-labelled form
Sequence of 5-hydroxytryptamine receptor 7 (Homo sapiens) (P34969 whole entry): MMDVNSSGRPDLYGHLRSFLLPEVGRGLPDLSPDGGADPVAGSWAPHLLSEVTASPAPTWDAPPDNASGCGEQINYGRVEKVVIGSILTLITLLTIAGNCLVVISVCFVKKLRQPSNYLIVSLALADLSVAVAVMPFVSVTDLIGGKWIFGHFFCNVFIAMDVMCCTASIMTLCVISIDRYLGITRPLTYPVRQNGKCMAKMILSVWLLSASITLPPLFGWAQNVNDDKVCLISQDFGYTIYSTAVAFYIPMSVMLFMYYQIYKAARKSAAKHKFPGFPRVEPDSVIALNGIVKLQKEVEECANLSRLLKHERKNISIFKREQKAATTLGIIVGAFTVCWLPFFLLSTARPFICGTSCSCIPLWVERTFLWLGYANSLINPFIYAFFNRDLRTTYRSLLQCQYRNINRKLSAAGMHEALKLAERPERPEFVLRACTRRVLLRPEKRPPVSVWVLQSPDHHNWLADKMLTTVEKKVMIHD

[11] = target: T1, 5-hydroxytryptamine receptor 2C (Homo sapiens) (UniProt P28335); test: Displacement of [3H]-mesulergine from human recombinant 5HT2C receptor expressed in HEK293T cells at 10 uM after 60 to 90 mins by scintillation counting; type: cell-based; conditions: HEK-293T, tested as the 2H-labelled form
T1 sequence (whole entry): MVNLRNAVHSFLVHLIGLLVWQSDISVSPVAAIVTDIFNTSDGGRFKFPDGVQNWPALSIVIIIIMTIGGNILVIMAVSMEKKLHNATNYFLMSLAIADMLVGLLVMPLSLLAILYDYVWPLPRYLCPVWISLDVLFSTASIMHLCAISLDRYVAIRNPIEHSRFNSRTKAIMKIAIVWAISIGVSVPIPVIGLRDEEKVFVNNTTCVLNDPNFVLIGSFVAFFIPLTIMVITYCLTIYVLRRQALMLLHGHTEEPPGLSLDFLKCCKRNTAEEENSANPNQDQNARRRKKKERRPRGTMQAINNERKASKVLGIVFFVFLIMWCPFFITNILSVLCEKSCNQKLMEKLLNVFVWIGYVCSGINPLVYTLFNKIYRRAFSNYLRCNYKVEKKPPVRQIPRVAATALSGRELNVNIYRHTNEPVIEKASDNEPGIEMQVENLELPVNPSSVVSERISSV

[12] = target: 5-hydroxytryptamine receptor 2B (Homo sapiens) (UniProt P41595); test: Displacement of [3H]-LSD from human recombinant 5HT2B receptor expressed in HEK293 cells at 10 uM after 60 to 90 mins by scintillation counting; type: cell-based; conditions: tested as the 2H-labelled form
Sequence of 5-hydroxytryptamine receptor 2B (Homo sapiens) (P41595 whole entry): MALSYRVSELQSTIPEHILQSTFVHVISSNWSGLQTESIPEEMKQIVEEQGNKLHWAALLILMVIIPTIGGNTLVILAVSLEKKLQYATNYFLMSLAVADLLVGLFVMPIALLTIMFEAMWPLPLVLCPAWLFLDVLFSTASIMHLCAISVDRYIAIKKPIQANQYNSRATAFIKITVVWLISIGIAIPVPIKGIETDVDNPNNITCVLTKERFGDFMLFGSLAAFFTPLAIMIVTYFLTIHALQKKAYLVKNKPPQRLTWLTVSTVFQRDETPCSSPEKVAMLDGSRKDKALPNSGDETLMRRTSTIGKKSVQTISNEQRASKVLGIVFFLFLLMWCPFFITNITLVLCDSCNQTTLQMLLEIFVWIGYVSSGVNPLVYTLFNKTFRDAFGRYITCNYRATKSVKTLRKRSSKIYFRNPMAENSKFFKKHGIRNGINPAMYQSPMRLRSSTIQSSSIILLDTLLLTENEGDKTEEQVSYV

| Compound | inhibition (INH) [1] | remaining at 1 h, 10 µM [2] | remaining at 1 h, 10 µM [3] | t1/2 (Liver [4]) | t1/2 (Liver [5]) | Activity (Mus musculus) | other results |
| --- | --- | --- | --- | --- | --- | --- | --- |
| [2H]C([2H])([2H])Oc1cccc(-n2nc3c4ccc(OC)cc4[nH]cc-3c2=O)c1 | Not Active | 81.3% | 91.6% | 14.5 h | 3.9 h | – | – |
| [2H]C([2H])([2H])Oc1cccc(-n2nc3c4cc(OC([2H])([2H])[2H])ccc4[nH]cc-3c2=O)c1 | Not Active | – | – | – | – | – | – |
| [2H]C([2H])([2H])Oc1cccc(-n2nc3c4ccc(Br)cc4[nH]cc-3c2=O)c1 | Not Active | 63.5% | 79.5% | 3.6 h | 1.8 h | – | – |
| [2H]C([2H])([2H])Oc1ccc2c3nn(-c4ccccc4OC([2H])([2H])[2H])c(=O)c-3c[nH]c2c1 | Not Active | 90.5% | 92% | 13.9 h | 9.9 h | – | Activity (HEK-293T): Non-Toxic; Activity (HepG2): Non-Toxic |
| COc1ccccc1-n1nc2c3cc(Cl)ccc3[nH]cc-2c1=O | – | – | – | – | – | – | Activity ([6]; tested as the 2H-labelled form): inactive; inhibition (Rattus norvegicus; tested as the 2H-labelled form): Active |
| [2H]C([2H])([2H])Oc1ccc2c3nn(-c4ccc(OC([2H])([2H])[2H])nc4)c(=O)c-3c[nH]c2c1 | – | 90% | 92.5% | 14.5 h | 9.8 h | Non-Toxic | – |
| COc1ccc(-n2nc3c4cnc(OC)cc4[nH]cc-3c2=O)cc1 | Not Active | 91% | 93% | 12 h | 10.6 h | – | solubility [7]: 135.9 µM (≈ 43.8 µg/mL); Activity [6]: Active; solubility [8]: 103.7 µM (≈ 33.4 µg/mL) |
| COc1ccccc1-n1nc2c3ccc(Br)cc3[nH]cc-2c1=O | – | – | – | – | – | – | inhibition [9]: Active; inhibition [10]: Active; inhibition [11]: Active; inhibition (Rattus norvegicus; tested as the 2H-labelled form): Active; inhibition [12]: Active |
| [2H]C([2H])([2H])Oc1ccccc1-n1nc2c3ccc(Br)cc3[nH]cc-2c1=O | Not Active | 92.8% | 61.3% | 1.5 h | 14.2 h | – | – |
| COc1cccc(-n2nc3c4ccc(Br)cc4[nH]cc-3c2=O)c1 | – | – | – | – | – | – | inhibition [9]: Active; inhibition [10]: Active; inhibition [11]: Active; inhibition (Rattus norvegicus; tested as the 2H-labelled form): Active; inhibition [12]: Active |
| [2H]C([2H])([2H])Oc1ccc(-n2nc3c4ccc(Br)cc4[nH]cc-3c2=O)cn1 | Not Active | 97.8% | 98.4% | – | – | Non-Toxic | – |
| [2H]C([2H])([2H])Oc1ccccc1-n1nc2c3ccc(OC)cc3[nH]cc-2c1=O | Not Active | 79.9% | 93% | 10.9 h | 3.5 h | – | – |
| COc1ccc2c3nn(-c4ccccc4OC)c(=O)c-3c[nH]c2c1 | – | – | – | – | – | – | inhibition (Rattus norvegicus; tested as the 2H-labelled form): inactive |
| COc1ccc(-n2nc3c4cc(Cl)ccc4[nH]cc-3c2=O)cn1 | Not Active | 91.6% | 85.6% | – | – | Non-Toxic | solubility [7]: 0.9 µM (≈ 0.294 µg/mL); Activity (HEK-293T): Non-Toxic; Activity (HepG2): Non-Toxic; Activity ([6]; tested as the 2H-labelled form): inactive; inhibition (Rattus norvegicus): Active; inhibition (Rattus norvegicus; tested as the 2H-labelled form): Active; solubility [8]: 0.8 µM (≈ 0.261 µg/mL) |
| [2H]C([2H])([2H])Oc1ccc(-n2nc3c4cc(OC([2H])([2H])[2H])ccc4[nH]cc-3c2=O)cc1 | Not Active | – | – | – | – | – | – |
| [2H]C([2H])([2H])Oc1cccc(-n2nc3c4ccc(OC([2H])([2H])[2H])cc4[nH]cc-3c2=O)c1 | Not Active | 89.5% | 90.5% | 9.9 h | 7.7 h | – | Activity (HEK-293T): Non-Toxic; Activity (HepG2): Non-Toxic |
| [2H]C([2H])([2H])Oc1ccc2[nH]cc3c(=O)n(-c4ccccc4OC([2H])([2H])[2H])nc-3c2c1 | Not Active | – | – | – | – | – | – |
| COc1ccc(-n2nc3c4ccc(Br)cc4[nH]cc-3c2=O)cn1 | Not Active | 93.4% | 93.1% | – | – | Non-Toxic | solubility [7]: 7.2 µM (≈ 2.67 µg/mL); Activity (HEK-293T): Non-Toxic; Activity (HepG2): Non-Toxic; Activity ([6]; tested as the 2H-labelled form): Active; solubility [8]: 7.3 µM (≈ 2.71 µg/mL) |
| [2H]C([2H])([2H])Oc1ccc(-n2nc3c4cc(Cl)ccc4[nH]cc-3c2=O)cn1 | Not Active | 93% | 85.1% | – | – | Non-Toxic | – |
| [2H]C([2H])([2H])Oc1ccc(-n2nc3c4cc(Cl)ccc4[nH]cc-3c2=O)cc1 | Not Active | 92.2% | 85.5% | – | – | Non-Toxic | Activity (HEK-293T): Non-Toxic; Activity (HepG2): Non-Toxic |
